Laboratory results published in ChEMBL document CHEMBL5303300, “EUbOPEN Chemogenomics Library - Multiplex” (2023).
“And” between values parts separate entries of the source, which are not always exact repeats. Equal values may be shown once.

Key:
[1] = system: HEK-293T; test: Multiplex assay against HEK293T; format: toxicity, cell-based; conditions: human, number of replicates 2
Outline: (§1)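 Live cells were stained at seeding with Hoechst33342, BioTracker Green Microtubule Cytoskeleton Dye, MitoTracker Red and Annexin V Alexa Fluor 680, then imaged on a CQ1 microscope at 37°C and 5% CO2 after compound addition. CellPathfinder machine-learning gating split cells into Hoechst high-intensity objects or normal cells. Normal cells were split into healthy, pyknosed or fragmented nuclei, and pyknosed cells into mitotic or apoptotic. Tubulin, mitochondrial-mass and membrane-permeability phenotypes are per cents of healthy-nucleus cells.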

[2] = system: U2OS; test: Multiplex assay against U2OS; format: toxicity, cell-based; conditions: human, number of replicates 2; outline: as §1
[3] = 24 h, 1 µM, compound concentration 1 uM
[4] = 24 h, 10 µM, compound concentration 10 uM
[5] = 48 h, 1 µM, compound concentration 1 uM
[6] = 48 h, 10 µM, compound concentration 10 uM
[7] = 12 h, 1 µM, compound concentration 1 uM
[8] = 12 h, 10 µM, compound concentration 10 uM

Structure (SMILES): Cn1cc(-c2ccc(N(C(=O)NCc3ccccc3)[C@H]3CC[C@H](Nc4ccc(C#N)cn4)CC3)cc2)ccc1=O
- Population Mitotic Cells (%) [1, 3]: 65% and 68%
- Population Normal (%) [1, 3]: 91% and 93%
- Population Pyknosed Nuclei (%) [1, 3]: 7% and 8%
- Population Tubulin-Different-Phenotype (%) [1, 3]: 33% and 30%
- Total Cell Count [1, 3]: 908 and 972
- Population Apoptotic (%) [1, 4]: 55% and 37%
- Population Fragmented Nuclei (%) [1, 4]: 4% and 9%
- Population Healthy Nuclei (%) [1, 4]: 86% and 77%
- Population Hoechst High Intensity Objects (%) [1, 4]: 12% and 11%
- Population Membrane Permeable-Phenotype (%) [1, 4]: 3% and 7%
- Population Mitochondria Different-Phenotype (%) [1, 4]: 42% and 52%
- Population Mitotic Cells (%) [1, 4]: 44% and 62%
- Population Normal (%) [1, 4]: 87% and 88%
- Population Pyknosed Nuclei (%) [1, 4]: 9% and 12%
- Population Tubulin-Different-Phenotype (%) [1, 4]: 91% and 90%
- Total Cell Count [1, 4]: 478 and 532
- Population Apoptotic (%) [1, 5]: 9% and 8%
- Population Fragmented Nuclei (%) [1, 5]: 10% and 11%
- Population Healthy Nuclei (%) [1, 5]: 85%
- Population Hoechst High Intensity Objects (%) [1, 5]: 9%
- Population Membrane Permeable-Phenotype (%) [1, 5]: 6%
- Population Mitochondria Different-Phenotype (%) [1, 5]: 1% and 0%
- Population Mitotic Cells (%) [1, 5]: 90% and 91%
- Population Normal (%) [1, 5]: 90%
- Population Pyknosed Nuclei (%) [1, 5]: 3%
- Population Tubulin-Different-Phenotype (%) [1, 5]: 14% and 16%
- Total Cell Count [1, 5]: 2214 and 2329
- Population Apoptotic (%) [1, 6]: 43% and 56%
- Population Fragmented Nuclei (%) [1, 6]: 7% and 3%
- Population Healthy Nuclei (%) [1, 6]: 79% and 86%
- Population Hoechst High Intensity Objects (%) [1, 6]: 10% and 13%
- Population Membrane Permeable-Phenotype (%) [1, 6]: 5% and 2%
- Population Mitochondria Different-Phenotype (%) [1, 6]: 39% and 30%
- Population Mitotic Cells (%) [1, 6]: 56% and 43%
- Population Normal (%) [1, 6]: 89% and 86%
- Population Pyknosed Nuclei (%) [1, 6]: 12% and 9%
- Population Tubulin-Different-Phenotype (%) [1, 6]: 74% and 66%
- Total Cell Count [1, 6]: 578 and 533
- Population Apoptotic (%) [2, 7]: 50% and 60%
- Population Healthy Nuclei (%) [2, 7]: 48% and 86%
- Population Hoechst High Intensity Objects (%) [2, 7]: 0%
- Population Membrane Permeable-Phenotype (%) [2, 7]: 0% and 3%
- Population Mitochondria Different-Phenotype (%) [2, 7]: 5% and 3%
- Population Mitotic Cells (%) [2, 7]: 50% and 39%
- Population Normal (%) [2, 7]: 100%
- Population Pyknosed Nuclei (%) [2, 7]: 14% and 12%
- Population Tubulin-Different-Phenotype (%) [2, 7]: 55% and 75%
- Population Apoptotic (%) [2, 8]: 93% and 59%
- Population Fragmented Nuclei (%) [2, 8]: 16% and 12%
- Population Healthy Nuclei (%) [2, 8]: 41% and 57%
- Population Hoechst High Intensity Objects (%) [2, 8]: 0%
- Population Membrane Permeable-Phenotype (%) [2, 8]: 20% and 21%
- Population Mitochondria Different-Phenotype (%) [2, 8]: 33% and 16%
- Population Normal (%) [2, 8]: 100% and 99%
- Population Pyknosed Nuclei (%) [2, 8]: 41% and 30%
- Population Tubulin-Different-Phenotype (%) [2, 8]: 40% and 48%
- Population Apoptotic (%) [2, 3]: 66% and 60%
- Population Healthy Nuclei (%) [2, 3]: 40% and 87%
- Population Hoechst High Intensity Objects (%) [2, 3]: 0%
- Population Membrane Permeable-Phenotype (%) [2, 3]: 0% and 3%
- Population Mitochondria Different-Phenotype (%) [2, 3]: 0% and 1%
- Population Mitotic Cells (%) [2, 3]: 33% and 40%
- Population Normal (%) [2, 3]: 100% and 99%
- Population Pyknosed Nuclei (%) [2, 3]: 19% and 9%
- Population Tubulin-Different-Phenotype (%) [2, 3]: 63% and 79%
- Population Apoptotic (%) [2, 4]: 90% and 75%
- Population Fragmented Nuclei (%) [2, 4]: 8% and 11%
- Population Healthy Nuclei (%) [2, 4]: 31%
- Population Hoechst High Intensity Objects (%) [2, 4]: 0%
- Population Membrane Permeable-Phenotype (%) [2, 4]: 36% and 21%
- Population Mitochondria Different-Phenotype (%) [2, 4]: 27% and 46%
- Population Mitotic Cells (%) [2, 4]: 9% and 24%
- Population Normal (%) [2, 4]: 100% and 99%
- Population Pyknosed Nuclei (%) [2, 4]: 60% and 56%
- Population Tubulin-Different-Phenotype (%) [2, 4]: 36% and 69%
- Population Apoptotic (%) [2, 5]: 85% and 68%
- Population Healthy Nuclei (%) [2, 5]: 65% and 88%
- Population Hoechst High Intensity Objects (%) [2, 5]: 0%
- Population Membrane Permeable-Phenotype (%) [2, 5]: 2% and 1%
- Population Mitochondria Different-Phenotype (%) [2, 5]: 0%
- Population Mitotic Cells (%) [2, 5]: 14% and 31%
- Population Normal (%) [2, 5]: 100%
- Population Pyknosed Nuclei (%) [2, 5]: 11% and 8%
- Population Tubulin-Different-Phenotype (%) [2, 5]: 70% and 85%
- Population Apoptotic (%) [2, 6]: 78% and 88%
- Population Fragmented Nuclei (%) [2, 6]: 30% and 10%
- Population Healthy Nuclei (%) [2, 6]: 23% and 24%
- Population Hoechst High Intensity Objects (%) [2, 6]: 0% and 2%
- Population Membrane Permeable-Phenotype (%) [2, 6]: 40% and 37%
- Population Mitochondria Different-Phenotype (%) [2, 6]: 40% and 37%
- Population Mitotic Cells (%) [2, 6]: 21% and 11%
- Population Normal (%) [2, 6]: 100% and 97%
- Population Pyknosed Nuclei (%) [2, 6]: 45% and 65%
- Population Tubulin-Different-Phenotype (%) [2, 6]: 40% and 52%
